Source: PubChem BioAssay (several laboratories)
PAFAH2 inh: inhibitors of human PAFAH2 | recombinant PAFAH2, FP-rhodamine activity probe, fluorescence polarization | inhibition, % at 3.39 µM | 0.99% of 340,000 active;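 active = inhibition above the mean over all tested compounds plus 3 SD, cut at about 30% in these data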;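 note: inhibitors block probe labeling of enzyme so polarization drops; 0% = enzyme with DMSO and 100% = wells lacking PAFAH2 protein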
PAFAH1B2 FP inh: inhibitors of human PAFAH1B2; AID 492953; 1.2% of 340,000 active; inhibition, % at 3.39 µM; recombinant PAFAH1B2, FP-rhodamine activity probe, fluorescence polarization; P68402;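 active = inhibition above the mean of all tested compounds plus 3 SD, cut at about 24% in these data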;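 note: 0% = enzyme with DMSO and 100% = wells lacking PAFAH1B2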
PAFAH1B3 inh: inhibitors of human PAFAH1B3. Q15102. recombinant PAFAH1B3, FP-rhodamine probe, fluorescence polarization. inhibition, % at 3.39 µM. 0.28% of 340,000 active. AID 492972;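 active = inhibition above the screen-wide average of all tested compounds plus 3 SD, cut at about 25% in these data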;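 note: 0% = enzyme with DMSO only and 100% = wells lacking PAFAH1B3 protein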
Target sequence (Q15102 whole entry, looked up): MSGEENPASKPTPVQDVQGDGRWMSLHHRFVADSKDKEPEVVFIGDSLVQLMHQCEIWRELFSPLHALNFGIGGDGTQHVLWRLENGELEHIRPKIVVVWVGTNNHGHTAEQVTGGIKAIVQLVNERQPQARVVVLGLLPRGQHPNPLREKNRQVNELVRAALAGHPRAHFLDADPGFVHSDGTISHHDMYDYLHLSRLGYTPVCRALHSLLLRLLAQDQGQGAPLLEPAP
UCH37 inh: inhibitors of human deubiquitinating enzyme UCH37; inhibition, % (concentration not given with the values); AID 588478; 0.33% of 330,000 active; purified proteasome/UCH37, Ub-AMC cleavage fluorescence; Q9Y5K5;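 active = mean inhibition over replicate wells above about 20%, limit read from the data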;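 note: 0% = compound-free wells with enzyme and 100% = wells lacking proteasome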
Target sequence (Q9Y5K5 whole entry, looked up): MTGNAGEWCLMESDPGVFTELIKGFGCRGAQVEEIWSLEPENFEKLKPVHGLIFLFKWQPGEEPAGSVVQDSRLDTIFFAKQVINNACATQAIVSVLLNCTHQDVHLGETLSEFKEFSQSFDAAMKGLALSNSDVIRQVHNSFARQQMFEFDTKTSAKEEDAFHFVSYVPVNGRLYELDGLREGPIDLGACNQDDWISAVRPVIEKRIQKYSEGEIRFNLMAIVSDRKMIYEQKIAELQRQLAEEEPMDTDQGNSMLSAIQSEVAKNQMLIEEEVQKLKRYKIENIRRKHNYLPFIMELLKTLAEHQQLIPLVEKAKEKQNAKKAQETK
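system = Proteasome-associated human UCH37 deubiquitinase | amount = 0.15 nM proteasome as dispensed | medium = pH 7.4 Tris-HCl (50 mM) with ovalbumin, ATP-MgCl2, DTT | incubation = 30 min preincubation with enzyme, 25 min cleavage at room temperature | detection = AMC fluorescence 355/460 nm | read-out basis = percent inhibition | controls = no-proteasome and no-compound wells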
pPAFAH inh: pPAFAH (human) enzyme inhibition | recombinant pPAFAH, FP-rhodamine probe fluorescence polarization | inhibition, % at 3.39 µM | AID 463082 | 1.5% of 330,000 active | Q13093;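 active = inhibition above the mean inhibition across the screen plus 3 SD, cut at about 25% in these data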;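 note: inhibitors block binding of the rhodamine activity-based probe so polarization drops; 0% = enzyme with DMSO and 100% = wells lacking pPAFAH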
NR3A LBD binder: NR3A (human) ligand-binding domain modulation; 2.5% of 340,000 active; NR3A LBD differential scanning fluorimetry, Tm shift; 0% = protein alone, 100% = glycine-bound protein; Tm shift relative to glycine control, % at 25 µM;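 active = melting temperature shift of at least 10% of the positive control shift, at one fixed dose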
* = called active by the depositor; . = not tested or not shown. This is a sample that favours compounds with a hit; in the whole collection about 4.8% have one here.

SMILES	PAFAH2 inh	PAFAH1B2 FP inh	PAFAH1B3 inh	UCH37 inh	pPAFAH inh	NR3A LBD binder
N#CC1(NC(=O)COC(=O)c2nc(Cl)ccc2Cl)CCCCC1	7	11	10	4	8	2
O=C1c2ccccc2C(=O)N1N(c1ccccc1)c1ccccc1	-4	2	-6	2	.	16*
CCC(C)(C)C1CCc2c(sc(NC(=O)c3ccccc3C(=O)O)c2C#N)C1 (stereo not given)	15	67*	11	7	32*	-14
Nc1c(Cl)cc(-c2csc(NCCc3nc4cc(Cl)c(Cl)cc4n3CCCO)n2)cc1Cl	-1	6	9	0	-4	-1
Cc1ccc(NS(=O)(=O)c2ccc(C(=O)NCc3ccccn3)cc2)cc1	2	6	7	0	31*	14*
Cc1cc(C)nc(SCC(=O)NN=Cc2sccc2C)n1	.	.	.	3	.	.
O=C(O)Cn1cc(/C=N/NC(=O)c2cc3cc(Br)ccc3o2)c2ccccc21	10	5	-3	.	21	-4
NS(=O)(=O)c1cccc(NC(=O)Nc2ccc(Cl)cc2)c1	-5	-2	-1	2	1	36*
Cc1ccccc1NC(=O)CN1C(=O)NC2(CCCCCCC2)C1=O	8	4	5	5	.	0
CCc1cc2c(CN(C)Cc3ccccc3F)cc(=O)oc2cc1O	-5	28*	4	-63	0	-6
COc1ccc(NC(=O)C(=O)NN=C(C)CC(=O)Nc2cc(C)ccn2)c(OC)c1	.	.	.	5	.	.
C/C=C/C=C/[C@H]1Cc2cc(O)cc(O)c2O1	.	.	.	.	36*	.
CCOc1ccc(NS(=O)(=O)c2ccc(C(=O)NCCCN3CCOCC3)cc2)cc1	-4	3	12	1	31*	-1
O=[N+]([O-])c1ccc(Nc2ccc(F)cc2)nc1	1	7	4	5	4	7
Cc1ccccc1NCCC(=O)Nc1ccc(F)cc1	4	2	5	7	0	1
O=C(Nc1ccc2c(c1)OCO2)c1ccc(Cl)c(S(=O)(=O)N2CCOCC2)c1	1	2	1	5	6	18*
S=c1nc[nH]c2c1sc1nc(-c3ccccc3)c3c(c12)CCCC3	29	5	7	3	14	12*
O=C(/C=C/c1ccccc1)Nn1c(-c2cccs2)nc2ccccc2c1=O	-11	-1	10	2	-11	-15
Cc1c(Cl)cccc1Nc1nc(N)nc(CSc2nc3ccccc3s2)n1	-11	-4	-3	2	-2	11*
O=C(O)c1cc2nc3c(c(C(F)(F)F)n2n1)CCc1ccccc1-3	9	0	8	5	2	11*
CN(C)c1nc(N/N=C\c2ccc(Cl)c([N+](=O)[O-])c2)nc(Nc2ccc(F)cc2)n1	-21	-7	-16	.	-21	30*
O=C(CC(=O)NC1CCCCC1)NN=Cc1ccccc1[N+](=O)[O-]	.	.	.	5	.	.
Cc1[nH]c2ccccc2c1C=NNC(=O)c1cccs1	.	.	.	5	.	.
O=C(O)c1cc(NN=Cc2ccc(-c3ccccc3)cc2)ccc1Cl	.	.	.	-26	.	.
CC(=O)Nc1ccc(NC(=S)NC(=O)c2cc3ccccc3o2)cc1	0	5	17	-2	4	16*
SMILES	PAFAH2 inh	PAFAH1B2 FP inh	PAFAH1B3 inh	UCH37 inh	pPAFAH inh	NR3A LBD binder
CC(=O)c1c(OC(=O)c2ccccc2Br)ccc2c(C)cc(=O)oc12	4	2	-2	-9	-3	13*
Cc1ccc(NC(=S)NNC(=S)Nc2ccc(C)cc2)cc1	16	-1	11	3	.	30*
CCCOc1ccc(C(=O)N/N=C/c2c[nH]c3ccc(Br)cc23)cc1	0	7	9	.	27*	37*
c1cc2c3c(cccc3c1)NC1(CCC3(CC1)Nc1cccc4cccc(c14)N3)N2	-8	2	5	.	3	18*
Nc1cc(Cl)nc(N/N=C/c2ccc([N+](=O)[O-])cc2)n1	8	-3	4	.	2	21*
CC(=O)Nc1ccc(C(=O)c2ccccc2)cc1	0	1	-1	5	8	13*
COc1cccc(Cn2c(=O)sc3ccccc3c2=O)c1	-2	3	9	2	24	0
N#CC1=C(SCC(N)=O)NC2=C(C(=O)c3ccccc32)C1c1ccc(Cl)cc1 (stereo not given)	2	-1	-2	9	15	18*
CCN1CCN(S(=O)(=O)c2ccc(Cl)c(C(=O)NC3CC3)c2)CC1	5	24*	9	1	-1	0
CNC(=O)COC(=O)c1ccc(-c2nc3ccccc3s2)s1	3	4	-4	-198	8	1
CCOC(=O)c1ccc(NC(=O)Cn2nnc(-c3ccccc3C)n2)cc1	-23	-6	3	0	-9	13*
CCOc1ccc(NC(=S)NC(=O)/C=C/c2ccc(OC)c(OC)c2)c([N+](=O)[O-])c1	3	2	5	9	-6	-2
COc1ccccc1/C=C/C=NNC(=O)c1cc(-c2ccco2)[nH]n1	.	.	.	-1	.	.
CC(CC(=O)Nc1cc(Cl)ccc1C)=NNC(=O)C(=O)N1CCCC1	.	.	.	3	.	.
CCOC(=O)c1sc(=S)n(C)c1NC(=O)c1cccc(Br)c1	.	.	.	5	3	-1
COc1ccc(S(=O)(=O)Nc2cccc3c2O[C@H](CN(C)Cc2ccc(Oc4ccccc4)cc2)[C@@H](C)CN([C@H](C)CO)C3=O)cc1	6	-2	4	1	26*	-8
COc1ccc(S(=O)(=O)N2CCOCC2)cc1NC(=O)COC(=O)c1[nH]c(C)c(C(C)=O)c1C	5	4	0	2	0	1
COc1ccccc1NS(=O)(=O)c1cc(NC(=O)c2ccc3ccccc3n2)ccc1Cl	-31	-13	-19	0	-2	-6
Cc1ccc2scc(CN3CCCC3)c2c1	6	3	7	1	2	0
O=C(CNC(=O)c1ccccc1Br)NN=Cc1cc([N+](=O)[O-])cc(Br)c1O	.	.	.	14	.	.
Fc1ccc(-c2csc(NC(=S)Nc3ccccc3)n2)cc1	-2	4	7	3	2	25*
O=C(O)CCc1ccc(-c2cccs2)n1CCc1ccccc1	-1	7	-11	-17	34*	1
O=C(NC1CCCCCC1)c1c(O)c2ccccc2[nH]c1=O	2	2	-5	4	2	3
COC(=O)C(C)n1cnc2c(cnn2-c2ccc(Cl)cc2)c1=O (stereo not given)	1	6	7	30*	2	0
C=CCc1cc(C=NNC(=O)CSc2nnc(CCCc3ccc(OC)cc3)o2)cc(OC)c1O	.	.	.	6	.	.
Cc1[nH]c2ccccc2c1C(=O)/C=C/c1ccccc1Cl	-10	2	2	2	4	27*
O=C(CSc1ccc2ccccc2c1)NCc1cccs1	-2	26*	4	3	-5	0
